Ki and inhibition data for 37 compounds are collected here from ChEMBL document CHEMBL1148606 (J Med Chem, 2006).

What all share (type): cell-based
The target of assay [1] is T1, Adenosine receptor A2a (Homo sapiens, UniProt P29274). In words: Displacement of [3H]CGS-21680 from human adenosine A2A receptor transfected in HEK293 cells. The essentials:
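Membranes (20 µg/tube) from HEK-293 cells stably expressing human A2A receptor, incubated with 15 nM [3H]CGS21680 at 25 °C for 60 min in 50 mM Tris·HCl pH 7.4 with 10 mM MgCl2. Nonspecific binding defined with 10 µM NECA. Terminated by filtration through GF/B filters.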

For another assay, the target named is T2, Adenosine receptor A3 (Homo sapiens, UniProt P0DMS8).
T2 sequence (P0DMS8 whole entry): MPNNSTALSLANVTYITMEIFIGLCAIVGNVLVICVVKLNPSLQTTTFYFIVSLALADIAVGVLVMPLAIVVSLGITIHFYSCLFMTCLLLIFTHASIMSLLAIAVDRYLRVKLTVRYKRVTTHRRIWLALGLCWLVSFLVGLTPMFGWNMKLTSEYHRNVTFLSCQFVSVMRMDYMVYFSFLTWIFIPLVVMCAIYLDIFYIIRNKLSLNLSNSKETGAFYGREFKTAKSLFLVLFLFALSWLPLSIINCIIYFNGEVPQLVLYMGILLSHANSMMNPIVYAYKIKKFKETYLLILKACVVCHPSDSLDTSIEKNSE
As to the kind of experiment: Displacement of [125I]AB-MECA from human adenosine A3 receptor transfected in CHO cells. In general terms: Displacement assays read how much labelled ligand stays bound in the presence of the test substance.

The target in the next assay is T3, Adenosine receptor A1 (Homo sapiens, UniProt P30542).
T3 sequence (P30542 whole entry): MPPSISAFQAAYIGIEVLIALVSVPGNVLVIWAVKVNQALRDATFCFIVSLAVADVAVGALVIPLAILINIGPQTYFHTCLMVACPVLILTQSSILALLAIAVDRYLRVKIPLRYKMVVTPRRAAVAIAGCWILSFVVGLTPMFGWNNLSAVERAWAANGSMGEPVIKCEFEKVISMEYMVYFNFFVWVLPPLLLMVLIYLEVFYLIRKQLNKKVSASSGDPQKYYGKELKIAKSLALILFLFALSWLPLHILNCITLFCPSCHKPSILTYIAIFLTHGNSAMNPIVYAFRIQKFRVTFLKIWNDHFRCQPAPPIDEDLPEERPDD
As to the kind of experiment: Displacement of [3H]R-PIA from human adenosine A1 receptor transfected in CHO cells. In outline:
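Membranes (40 µg/tube) from CHO cells stably expressing human A1 receptor were incubated with 2 nM [3H]R-PIA at 25 °C for 60 min in 50 mM Tris·HCl pH 7.4 containing 10 mM MgCl2. Nonspecific binding defined with 10 µM CPA. Terminated by filtration through GF/B filters.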

Assay [2] concerns the target T1, Adenosine receptor A2a. In words: Inhibition of [3H]CGS-21680 binding to human adenosine A2A receptor transfected in HEK293 cells at 10 uM.
Assay [3] deals with T4, Adenosine receptor A1 (Homo sapiens) (UniProt P30542).
T4 sequence (whole entry): T3 sequence (P30542 whole entry)
In words: Inhibition of [3H]R-PIA binding to human adenosine A1 receptor transfected in CHO cells at 10 uM.

Broadly, the Ki is the dissociation constant of the complex between target and ligand, obtained from inhibition or displacement. As usually defined, the inhibition is the relative decrease from the control value, in per cent. Lower therefore signals a response near the control.

T1 sequence (P29274 whole entry): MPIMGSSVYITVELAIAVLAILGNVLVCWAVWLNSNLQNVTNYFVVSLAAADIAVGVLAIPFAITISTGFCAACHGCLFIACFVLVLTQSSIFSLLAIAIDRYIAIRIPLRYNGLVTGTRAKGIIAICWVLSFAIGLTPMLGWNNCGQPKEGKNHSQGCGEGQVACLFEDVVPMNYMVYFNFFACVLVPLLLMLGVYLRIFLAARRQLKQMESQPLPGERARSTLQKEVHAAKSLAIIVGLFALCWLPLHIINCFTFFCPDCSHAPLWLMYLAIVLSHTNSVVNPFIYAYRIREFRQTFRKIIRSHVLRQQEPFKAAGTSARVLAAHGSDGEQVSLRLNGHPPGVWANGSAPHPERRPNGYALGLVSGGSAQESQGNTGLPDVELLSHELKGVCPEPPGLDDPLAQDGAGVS

With `CNC(=O)[C@H]1S[C@@H](n2cnc3c(NC4CC4)nc(Cl)nc32)[C@H](O)[C@@H]1O`, the Ki worked out at 4890 nM on Adenosine receptor A2a [1], 2.24 nM at Adenosine receptor A3 and 37.3 nM at Adenosine receptor A1.
At Adenosine receptor A3, `CNc1nc(Cl)nc2c1ncn2[C@@H]1S[C@H](C(=O)N2CCN(c3ccc(F)cc3)CC2)[C@@H](O)[C@H]1O` showed an inhibition constant (Ki) of 2700 nM. Also, the values for the inhibition (at Adenosine receptor A2a [2]; in assay [3]) were 34% and 28%, respectively.
For `Cc1ccccc1CNc1nc(Cl)nc2c1ncn2[C@@H]1S[C@H](C(=O)NCC2CC2)[C@@H](O)[C@H]1O`, the Ki was determined as 3890 nM at Adenosine receptor A2a [1], 29.7 nM on Adenosine receptor A3 and 1980 nM at Adenosine receptor A1.
For `O=C(NC1CCC1)[C@H]1S[C@@H](n2cnc3c(NCc4cccc(I)c4)nc(Cl)nc32)[C@H](O)[C@@H]1O`, in that order: 549 nM, 18.2 nM and 126 nM.
Compound `O=C([C@H]1S[C@@H](n2cnc3c(NCc4cccc(I)c4)nc(Cl)nc32)[C@H](O)[C@@H]1O)N1CCOCC1` gave an inhibitory constant (Ki) at Adenosine receptor A3 of 510 nM. The values for the inhibition (on Adenosine receptor A2a [2]; in assay [3]) were 4% and 18%, respectively.
`O=C(NCc1cccc(C(F)(F)F)c1)[C@H]1S[C@@H](n2cnc3c(NCc4cccc(I)c4)nc(Cl)nc32)[C@H](O)[C@@H]1O`: the affinity at Adenosine receptor A3, expressed as Ki, was 354 nM. In addition, the inhibition on Adenosine receptor A2a [2] is 11%; in assay [3], 0%.
For `CNc1nc(Cl)nc2c1ncn2[C@@H]1S[C@H](C(=O)N2CCC(Cc3ccccc3)CC2)[C@@H](O)[C@H]1O`, on Adenosine receptor A3, the inhibitory constant (Ki) turned out to be 3500 nM. In addition, the inhibition worked out at 6% at Adenosine receptor A2a [2] and 10% in assay [3].
Regarding `O=C(NC1CC1)[C@H]1S[C@@H](n2cnc3c(NCc4cccc(I)c4)nc(Cl)nc32)[C@H](O)[C@@H]1O`, the Ki at Adenosine receptor A2a [1] is 326 nM; at Adenosine receptor A3, 2.96 nM; at Adenosine receptor A1 it was 92 nM.
Take `CNC(=O)[C@H]1S[C@@H](n2cnc3c(NC)nc(Cl)nc32)[C@H](O)[C@@H]1O`: the inhibition on Adenosine receptor A2a [2] was found to be 20%.
`CNC(=O)[C@H]1S[C@@H](n2cnc3c(NCc4ccccc4C)nc(Cl)nc32)[C@H](O)[C@@H]1O`: the inhibitory constant (Ki) is 1320 nM on Adenosine receptor A2a [1], 2.18 nM at Adenosine receptor A3 and 507 nM at Adenosine receptor A1.
For `CCNC(=O)[C@H]1S[C@@H](n2cnc3c(NCc4cccc(I)c4)nc(Cl)nc32)[C@H](O)[C@@H]1O`, in that order: 292 nM, 0.89 nM and 144 nM.
In the case of `O=C(NCC1CC1)[C@H]1S[C@@H](n2cnc3c(NCc4cccc(I)c4)nc(Cl)nc32)[C@H](O)[C@@H]1O`, the Ki at Adenosine receptor A2a [1] is 2220 nM; on Adenosine receptor A3 it was 3.64 nM; at Adenosine receptor A1, 1720 nM.
`CNc1nc(Cl)nc2c1ncn2[C@@H]1S[C@H](C(=O)N2CCOCC2)[C@@H](O)[C@H]1O` showed a Ki on Adenosine receptor A3 of 3870 nM. The inhibition on Adenosine receptor A2a [2] was 24%; in assay [3], 4%.
In the same order, the values of `CNc1nc(Cl)nc2c1ncn2[C@@H]1S[C@H](C(=O)NCCc2cccc(F)c2)[C@@H](O)[C@H]1O` are 85.6 nM, 30% and 15%.
`Cc1ccccc1CNc1nc(Cl)nc2c1ncn2[C@@H]1S[C@H](C(=O)N(C)C)[C@@H](O)[C@H]1O` returned an inhibitory constant (Ki) at Adenosine receptor A3 of 632 nM. The inhibition at Adenosine receptor A2a [2] amounted to 22.5%; in assay [3], 0%.
As for `CCNC(=O)[C@H]1S[C@@H](n2cnc3c(NCc4ccccc4C)nc(Cl)nc32)[C@H](O)[C@@H]1O`, the inhibition constant Ki at Adenosine receptor A2a [1] was found to be 429 nM; on Adenosine receptor A3, 2.5 nM; at Adenosine receptor A1, 75.8 nM.
`CNc1nc(Cl)nc2c1ncn2[C@@H]1S[C@H](C(=O)N(C)C)[C@@H](O)[C@H]1O` showed a Ki at Adenosine receptor A3 of 1500 nM. Also, the results for the inhibition (at Adenosine receptor A2a [2]; in assay [3]) were 12% and 10%, respectively.
On to `CNc1nc(Cl)nc2c1ncn2[C@@H]1S[C@H](C(=O)NCC2CC2)[C@@H](O)[C@H]1O`, for which the inhibition constant (Ki) amounted to 1.1 nM at Adenosine receptor A3 and 638 nM on Adenosine receptor A1. For the same compound, the inhibition at Adenosine receptor A2a [2] was found to be 44%.
At Adenosine receptor A3, `CNc1nc(Cl)nc2c1ncn2[C@@H]1S[C@H](C(=O)NCc2cccc(F)c2)[C@@H](O)[C@H]1O` showed a Ki of 17.4 nM. The inhibition on Adenosine receptor A2a [2] worked out at 41%; in assay [3], 67%.
For `O=C(NCc1cccc(Cl)c1)[C@H]1S[C@@H](n2cnc3c(NCc4cccc(I)c4)nc(Cl)nc32)[C@H](O)[C@@H]1O`, the Ki on Adenosine receptor A3 is 308 nM; at Adenosine receptor A1 it was 1710 nM. On Adenosine receptor A2a [2], this compound gave an inhibition of 28%.
The compound `O=C(NCCc1ccccc1)[C@H]1S[C@@H](n2cnc3c(NCc4cccc(I)c4)nc(Cl)nc32)[C@H](O)[C@@H]1O` returned an inhibitory constant (Ki) on Adenosine receptor A3 of 433 nM. The inhibition on Adenosine receptor A2a [2] is 11%; in assay [3], 20%.
Consider `O=C([C@H]1S[C@@H](n2cnc3c(NC4CC4)nc(Cl)nc32)[C@H](O)[C@@H]1O)N1CCOCC1`, for which affinity on Adenosine receptor A3 was put at a Ki of 4440 nM. Also, the inhibition on Adenosine receptor A2a [2] is 11%; in assay [3] it was 25%.
In the case of `O=C(NC1CC1)[C@H]1S[C@@H](n2cnc3c(NC4CC4)nc(Cl)nc32)[C@H](O)[C@@H]1O`, the Ki on Adenosine receptor A2a [1] was 325 nM; at Adenosine receptor A3, 5.56 nM; on Adenosine receptor A1, 4.6 nM.
At Adenosine receptor A3, `O=C([C@H]1S[C@@H](n2cnc3c(NC4CC4)nc(Cl)nc32)[C@H](O)[C@@H]1O)N1CCC(Cc2ccccc2)CC1` returned a Ki of 4020 nM. The inhibition at Adenosine receptor A2a [2] came out at 33%; in assay [3], 32%.
`O=C([C@H]1S[C@@H](n2cnc3c(NCc4cccc(I)c4)nc(Cl)nc32)[C@H](O)[C@@H]1O)N1CCN(c2ccc(F)cc2)CC1` returned a Ki at Adenosine receptor A3 of 1440 nM. Moreover, the results for the inhibition (at Adenosine receptor A2a [2]; in assay [3]) were 12% and 24%, respectively.
Regarding `O=C([C@H]1S[C@@H](n2cnc3c(NCc4cccc(I)c4)nc(Cl)nc32)[C@H](O)[C@@H]1O)N1CCC(Cc2ccccc2)CC1`, the affinity on Adenosine receptor A3, expressed as Ki, was 878 nM. For the same compound, the values for the inhibition (at Adenosine receptor A2a [2]; in assay [3]) were 17% and 38%, respectively.
In the same order, the values of `Cc1ccccc1CNc1nc(Cl)nc2c1ncn2[C@@H]1S[C@H](C(=O)N2CCC(Cc3ccccc3)CC2)[C@@H](O)[C@H]1O` are 49200 nM, 15% and 26%.
With `CNc1nc(Cl)nc2c1ncn2[C@@H]1S[C@H](C(=O)NC2CC2)[C@@H](O)[C@H]1O`, the Ki at Adenosine receptor A2a [1] stood at 2770 nM; at Adenosine receptor A3, 2.82 nM; at Adenosine receptor A1, 47.8 nM.
Turning to `CNc1nc(Cl)nc2c1ncn2[C@@H]1S[C@H](C(=O)NCCC(C)C)[C@@H](O)[C@H]1O`, the Ki was 1.63 nM at Adenosine receptor A3 and 4070 nM on Adenosine receptor A1. The same compound came in with an inhibition on Adenosine receptor A2a [2] of 14%.
Turning to `CNC(=O)[C@H]1S[C@@H](n2cnc3c(NC4CCCC4)nc(Cl)nc32)[C@H](O)[C@@H]1O`, the results for the inhibition constant Ki at Adenosine receptor A2a [1], on Adenosine receptor A3 and at Adenosine receptor A1 were 921 nM, 4.27 nM and 13.9 nM, respectively.
In the case of `CC(C)CCNC(=O)[C@H]1S[C@@H](n2cnc3c(NCc4cccc(I)c4)nc(Cl)nc32)[C@H](O)[C@@H]1O`, affinity on Adenosine receptor A3 was put at a Ki of 41.9 nM. Also, the inhibition (on Adenosine receptor A2a [2]; in assay [3]) was 31% throughout.
At Adenosine receptor A3, `O=C(NCCC(c1ccccc1)c1ccccc1)[C@H]1S[C@@H](n2cnc3c(NCc4cccc(I)c4)nc(Cl)nc32)[C@H](O)[C@@H]1O` registered a Ki of 343 nM. The results for the inhibition (on Adenosine receptor A2a [2]; in assay [3]) were 3% and 5%, respectively.
In turn, `CNc1nc(Cl)nc2c1ncn2[C@@H]1S[C@H](C(=O)NCCC(c2ccccc2)c2ccccc2)[C@@H](O)[C@H]1O` returned an inhibitory constant (Ki) on Adenosine receptor A3 of 415 nM. In addition, the inhibition on Adenosine receptor A2a [2] came out at 15%; in assay [3] it was 20%.
Consider `CCNC(=O)[C@H]1S[C@@H](n2cnc3c(NC4CCCC4)nc(Cl)nc32)[C@H](O)[C@@H]1O`, for which the inhibition constant Ki at Adenosine receptor A2a [1] was 149 nM; at Adenosine receptor A1, 2 nM.
On Adenosine receptor A3, `Cc1ccccc1CNc1nc(Cl)nc2c1ncn2[C@@H]1S[C@H](C(=O)N2CCOCC2)[C@@H](O)[C@H]1O` returned a Ki of 7670 nM. Moreover, the inhibition was determined as 17% at Adenosine receptor A2a [2] and 4% in assay [3].
For `CCNC(=O)[C@H]1S[C@@H](n2cnc3c(NC4CC4)nc(Cl)nc32)[C@H](O)[C@@H]1O`, the values for the Ki on Adenosine receptor A2a [1], at Adenosine receptor A3 and at Adenosine receptor A1 were 604 nM, 0.67 nM and 3.2 nM, respectively.
As for `Cc1ccccc1CNc1nc(Cl)nc2c1ncn2[C@@H]1S[C@H](C(=O)NC2CC2)[C@@H](O)[C@H]1O`, the results for the Ki on Adenosine receptor A2a [1], at Adenosine receptor A3 and on Adenosine receptor A1 were 202 nM, 27.8 nM and 76.7 nM, respectively.
